MC4R antag cAMP – antagonists of human melanocortin 4 receptor (MC4R) | P32245 | MC4R-expressing cells, MTII-stimulated cAMP, LANCE TR-FRET | inhibition, % at 6.5 µM | 0.48% of 360,000 active;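 active = inhibition above its plate's cutoff, the mean of tested wells on that plate plus 3 SD, cut at about 29% in these data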
Target sequence (P32245 whole entry, looked up): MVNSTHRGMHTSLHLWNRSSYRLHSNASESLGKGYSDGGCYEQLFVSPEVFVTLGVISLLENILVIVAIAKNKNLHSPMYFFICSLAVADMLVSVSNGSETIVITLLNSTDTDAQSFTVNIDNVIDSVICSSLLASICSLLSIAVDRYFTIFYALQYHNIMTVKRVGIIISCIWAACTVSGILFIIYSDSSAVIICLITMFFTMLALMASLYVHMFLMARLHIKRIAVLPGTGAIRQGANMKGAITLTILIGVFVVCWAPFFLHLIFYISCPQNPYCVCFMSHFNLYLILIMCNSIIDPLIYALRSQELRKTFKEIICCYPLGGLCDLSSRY
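System: U2OS cells stably expressing human melanocortin 4 receptor (MC4R). Reagent: Melanotan II challenge after compound preincubation. Doses: 6.5 µM. Times: 30-min compound, 1-h challenge, 1-h detection, room temperature. Measured by: TR-FRET with Eu-cAMP and labeled anti-cAMP, 671 nm. Replicates: singlicate.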
MC4R barr agon – agonists of human melanocortin 4 receptor (MC4R) beta-arrestin; P32245; 0.98% of 360,000 active; U2OS MC4R beta-arrestin complementation, luminescence; percent of melanotan II response, DMSO zero; activation, % at 8.9 µM; AID 540308;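 active = activation above a per-plate cutoff, the mean activation of sample wells on that plate plus 3 SD, cut at about 8% in these data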
TbMetRS inhib – blocks T. brucei methionyl-tRNA synthetase activity; purified T. brucei MetRS, ATP depletion, Kinase-Glo luminescence; inhibition, % at 11.9 µM; 0.4% of 360,000 active; AID 624268;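 active = inhibition above a per-plate cutoff of the control wells' mean inhibition plus 3 SD, cut at about 5.5% in these data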
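Measured by: Kinase-Glo luciferase luminescence reporting remaining unconsumed ATP. Material: purified T. brucei MetRS enzyme. Doses: 11.9 µM compound single dose, 0.9% DMSO. Medium: HEPES buffer containing pyrophosphatase, BSA, spermine, DTT. Times: 15 min preincubation, 2 h reaction, all 25 °C. Reagent: methionine, ATP and bulk E. coli tRNA.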
A1 inh – inhibitors of the anti-apoptotic protein A1, read as caspase activation; MEF A1-2A-BIM cells, Caspase-Glo 3/7 luminescence, 3 h; percent of clofoctol response, vehicle zero; caspase activation, % (concentration not given with the values); 0.066% of 330,000 active; AID 2462;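 active = over half of replicate activation scores above 10%, or exactly half above 10 with the replicate mean above 10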
NALP1 yeast inh – NALP1 inhibition. inhibition, % at 10 µM. S. cerevisiae NALP1/ASC/caspase-1 growth, X-gal OD620, 72 h. AID 2071. 0.61% of 280,000 active; in the data active = inhibition mostly above about 24%, no sharp cut-off; inactive = mostly below about 32%
NALP3 yeast inh – NALP3 inhibition in yeast | 0.39% of 330,000 active | Yeast reconstituted NLRP3/ASC/caspase-1, beta-gal luminescence, 24 h | inhibition, % at 10 µM | AID 2825;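 active = inhibition of 50% or more; inactive = inhibition below 50%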
TbMetRS confirm – Trypanosoma brucei MetRS inhibition confirmed | shares compounds with TbMetRS inhib | T. brucei MetRS enzyme, luminescence (ATP depletion) | inhibition, % at 11.9 µM | 93% of 1,400 active; in the data active = inhibition above about 7%
Jurkat cytotox – kills Jurkat cells in T. brucei MetRS counterscreen | 12% of 1,400 active | shares compounds with TbMetRS inhib | Jurkat cells viability, ATP luminescence | inhibition, % at 8.3 µM | AID 624413; in the data active = inhibition above about 15%
Tb MetRS inh FP – orthogonal test for Trypanosoma brucei MetRS inhibitors. shares compounds with TbMetRS inhib. purified T. brucei MetRS, fluorescence polarization. inhibition, % at 11.9 µM. 44% of 1,400 active. AID 651607; in the data active = inhibition above about 17%
Hits are given with their value. Only some compounds are listed: those with a hit (about 2.5% of all), similar ones and a draw of the others.

`N#C/C(=C\C=C\c1ccccc1[N+](=O)[O-])C(=O)NCc1ccccc1` gave MC4R antag cAMP inactive, MC4R barr agon inactive, TbMetRS inhib 13, A1 inh inactive, NALP1 yeast inh inactive, NALP3 yeast inh inactive, TbMetRS confirm 30, Jurkat cytotox 77 and Tb MetRS inh FP inactive.
CN1CCSc2ccc(C(=O)NCc3cccc(Br)c3)cc21 was read as MC4R antag cAMP inactive, MC4R barr agon inactive, TbMetRS inhib 5.7, A1 inh inactive, NALP1 yeast inh inactive, NALP3 yeast inh inactive, TbMetRS confirm 11, Jurkat cytotox inactive and Tb MetRS inh FP inactive.
Cc1cccc(OCCCC(=O)Nc2ccc(Br)cc2)c1 was read as MC4R antag cAMP inactive, MC4R barr agon inactive, TbMetRS inhib 34.1, A1 inh inactive, NALP3 yeast inh inactive, TbMetRS confirm 44.8, Jurkat cytotox inactive and Tb MetRS inh FP 34.4.
O=C1CCCC(=NNC(=O)c2cc3ccccc3cc2O)C1 was read as MC4R antag cAMP inactive, MC4R barr agon inactive, TbMetRS inhib 5.9, A1 inh inactive, NALP3 yeast inh inactive, TbMetRS confirm 24.4, Jurkat cytotox inactive and Tb MetRS inh FP inactive.
`CCC(=O)N(C)C[C@H]1Oc2cc(-c3cccnc3)ccc2S(=O)(=O)N([C@H](C)CO)C[C@H]1C` gave MC4R antag cAMP inactive, MC4R barr agon inactive and TbMetRS inhib inactive.
Screening Cc1cccc(CCNC(=O)c2cc(S(=O)(=O)N3CCCCC3)c[nH]2)c1 returned MC4R antag cAMP inactive, MC4R barr agon inactive, TbMetRS inhib 27, A1 inh inactive, NALP1 yeast inh inactive, NALP3 yeast inh inactive, TbMetRS confirm 46, Jurkat cytotox inactive and Tb MetRS inh FP 28.
Screening Nn1cc(-c2ccccc2)nc1SCC(=O)NCCc1ccccc1 returned MC4R antag cAMP inactive, MC4R barr agon inactive, TbMetRS inhib inactive, A1 inh inactive, NALP1 yeast inh inactive and NALP3 yeast inh inactive.
`COc1ccccc1N(CC(=O)NCCSCc1ccc(Cl)cc1)S(C)(=O)=O` gave MC4R antag cAMP inactive, MC4R barr agon inactive, TbMetRS inhib inactive, A1 inh inactive, NALP1 yeast inh inactive and NALP3 yeast inh inactive.
Screening Clc1ccc(NNc2ccnc3cc(Cl)ccc23)cc1 returned MC4R antag cAMP inactive, MC4R barr agon inactive, TbMetRS inhib inactive, A1 inh inactive, NALP1 yeast inh inactive and NALP3 yeast inh inactive.
`Cc1cc(-c2ccc(C(C)C)c(S(=O)(=O)NCCN3CCC(C)CC3)c2)on1` gave MC4R antag cAMP inactive, MC4R barr agon inactive, TbMetRS inhib inactive, A1 inh inactive, NALP1 yeast inh inactive and NALP3 yeast inh inactive.
CCOC(=O)C1=C(COC(=O)c2ccc3ccccc3c2O)NC(=O)NC1C (stereo not drawn) was read as MC4R antag cAMP inactive, MC4R barr agon inactive, TbMetRS inhib inactive, A1 inh inactive and NALP3 yeast inh inactive.
For Oc1ccc(Nc2ccnc3cc(Cl)ccc23)cc1 the results were MC4R antag cAMP inactive, MC4R barr agon inactive, TbMetRS inhib inactive, A1 inh inactive, NALP1 yeast inh inactive and NALP3 yeast inh inactive.
Screening S=c1nc(-c2sccc2OCc2ccc(Cl)cc2Cl)[nH][nH]1 returned MC4R antag cAMP inactive, MC4R barr agon inactive, TbMetRS inhib 8.6, A1 inh inactive, NALP1 yeast inh inactive, NALP3 yeast inh inactive, TbMetRS confirm 12.5, Jurkat cytotox inactive and Tb MetRS inh FP inactive.
`N#C/C(=C\c1ccccc1[N+](=O)[O-])C(=O)NCc1ccccc1` gave MC4R antag cAMP inactive, MC4R barr agon inactive, TbMetRS inhib inactive, A1 inh inactive, NALP1 yeast inh inactive and NALP3 yeast inh inactive.
For CC/C(O)=C1\C(=O)CCCC1=NCCc1nc2ccccc2[nH]1 the results were MC4R antag cAMP inactive, MC4R barr agon inactive, TbMetRS inhib inactive, A1 inh inactive, NALP1 yeast inh inactive and NALP3 yeast inh inactive.

Screening data (PubChem BioAssay)
